Shown are actives, neighbours in structure and some others; about 7.1% of the full set was active somewhere.
HUVEC inhibit: human endothelial cell proliferation inhibition; HUVEC proliferation, CellTiter-Glo luminescence, 72 h; hits give low values; viability, % at 10 µM (by protocol); 86,000 compounds, 1.1% hits; AID 648;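 active = viability at or below 30%; inactive = viability above 30%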;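 note: 100% = median luminescence of DMSO-only cell control wells on each plate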
Cav32 inh: inhibitors of human Cav3.2 T-type calcium channel; O95180; Cav3.2-expressing cells, Fluo-4 calcium fluorescence FDSS; hits give low values; B-score at 10 µM; 100,000 compounds, 4% hits; AID 449739;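 active = single-dose well whose peak fluorescence ratio is a statistical outlier from its plate by either plate-standardised score or position-corrected B-score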
Target sequence (O95180 whole entry, looked up): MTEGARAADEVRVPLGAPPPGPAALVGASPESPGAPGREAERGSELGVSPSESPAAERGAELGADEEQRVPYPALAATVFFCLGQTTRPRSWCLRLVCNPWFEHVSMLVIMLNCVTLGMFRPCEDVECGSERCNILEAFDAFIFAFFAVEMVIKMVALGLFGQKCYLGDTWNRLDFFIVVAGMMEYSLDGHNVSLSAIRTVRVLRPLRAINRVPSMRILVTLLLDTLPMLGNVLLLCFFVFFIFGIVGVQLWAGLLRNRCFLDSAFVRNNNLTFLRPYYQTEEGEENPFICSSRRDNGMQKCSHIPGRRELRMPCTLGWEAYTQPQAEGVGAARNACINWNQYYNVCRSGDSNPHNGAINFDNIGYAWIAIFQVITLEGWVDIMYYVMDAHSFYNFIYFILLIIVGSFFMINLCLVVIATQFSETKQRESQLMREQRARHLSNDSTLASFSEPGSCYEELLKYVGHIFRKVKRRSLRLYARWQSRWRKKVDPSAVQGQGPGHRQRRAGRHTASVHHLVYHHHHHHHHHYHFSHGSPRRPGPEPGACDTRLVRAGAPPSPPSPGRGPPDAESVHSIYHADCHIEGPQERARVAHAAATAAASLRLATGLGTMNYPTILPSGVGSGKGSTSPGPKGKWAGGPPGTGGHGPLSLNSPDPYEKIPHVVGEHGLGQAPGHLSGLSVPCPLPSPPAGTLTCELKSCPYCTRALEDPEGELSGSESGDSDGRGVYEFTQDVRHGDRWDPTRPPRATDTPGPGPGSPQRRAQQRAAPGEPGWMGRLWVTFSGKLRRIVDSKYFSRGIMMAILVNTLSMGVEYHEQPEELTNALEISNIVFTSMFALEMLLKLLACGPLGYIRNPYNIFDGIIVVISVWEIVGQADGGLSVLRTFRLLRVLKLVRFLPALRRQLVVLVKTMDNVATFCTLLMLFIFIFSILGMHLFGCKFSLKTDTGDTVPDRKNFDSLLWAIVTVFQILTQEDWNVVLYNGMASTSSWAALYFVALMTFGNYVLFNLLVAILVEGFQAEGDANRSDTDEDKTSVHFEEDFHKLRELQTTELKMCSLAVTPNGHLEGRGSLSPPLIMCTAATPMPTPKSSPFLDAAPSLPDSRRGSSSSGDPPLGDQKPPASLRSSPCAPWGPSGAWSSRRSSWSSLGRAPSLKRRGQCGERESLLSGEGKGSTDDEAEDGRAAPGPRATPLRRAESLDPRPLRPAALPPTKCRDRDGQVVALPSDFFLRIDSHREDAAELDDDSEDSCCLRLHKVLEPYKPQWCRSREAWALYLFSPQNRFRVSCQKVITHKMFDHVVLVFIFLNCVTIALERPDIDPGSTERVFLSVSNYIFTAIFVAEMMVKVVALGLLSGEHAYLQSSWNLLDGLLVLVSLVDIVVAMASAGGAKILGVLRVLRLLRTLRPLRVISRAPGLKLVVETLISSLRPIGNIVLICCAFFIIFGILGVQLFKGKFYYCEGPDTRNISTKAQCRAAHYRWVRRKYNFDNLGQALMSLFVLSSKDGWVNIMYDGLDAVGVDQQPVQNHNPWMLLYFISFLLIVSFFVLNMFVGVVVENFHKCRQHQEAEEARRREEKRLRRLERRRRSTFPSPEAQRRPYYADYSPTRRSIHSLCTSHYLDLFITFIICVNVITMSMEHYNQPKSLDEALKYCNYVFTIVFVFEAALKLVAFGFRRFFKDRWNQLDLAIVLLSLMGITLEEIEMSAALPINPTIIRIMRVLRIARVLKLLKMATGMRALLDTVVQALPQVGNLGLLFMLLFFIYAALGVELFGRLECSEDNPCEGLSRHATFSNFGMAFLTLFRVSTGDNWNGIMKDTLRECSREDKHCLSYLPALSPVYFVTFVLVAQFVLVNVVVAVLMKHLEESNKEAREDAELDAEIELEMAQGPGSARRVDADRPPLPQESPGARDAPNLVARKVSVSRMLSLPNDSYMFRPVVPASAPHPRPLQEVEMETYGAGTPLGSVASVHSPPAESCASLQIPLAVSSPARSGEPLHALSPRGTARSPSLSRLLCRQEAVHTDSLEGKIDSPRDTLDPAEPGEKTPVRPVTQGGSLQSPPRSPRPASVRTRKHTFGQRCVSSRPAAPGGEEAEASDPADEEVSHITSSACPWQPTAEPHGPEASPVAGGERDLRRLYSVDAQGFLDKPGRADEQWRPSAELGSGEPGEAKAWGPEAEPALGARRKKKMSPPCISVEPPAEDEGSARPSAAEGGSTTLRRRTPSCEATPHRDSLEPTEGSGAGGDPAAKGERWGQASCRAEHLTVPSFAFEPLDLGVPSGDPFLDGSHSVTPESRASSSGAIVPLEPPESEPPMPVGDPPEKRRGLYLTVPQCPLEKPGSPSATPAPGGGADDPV
HCT116 PTEN-null: suppresses growth of cells with PTEN deletion; HCT116 PTEN-null viability, CellTiter-Glo, 60 h; hits give low values; viability, % at 10 µM; 140,000 compounds, 1.2% hits;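 active = viability at or below a set limit, 4 SD under the median of all tested compounds, cut at about 3.7% in these data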;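 note: PTEN knockout HCT116 line with beta catenin targeted HCT116 as companion control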
H69AR inhibit: blocks growth of human H69AR lung tumor cells; H69AR lung tumor viability, ATP luminescence, 72 h; hits give low values; viability, % at 10 µM; 85,000 compounds, 6% hits;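 active = viability at or below 40%; inactive = viability above 40%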;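 note: multidrug resistant small cell line overexpressing MRP-1 efflux transporter; 100% = mean luminescence of untreated control wells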
bCat KO growth: beta-catenin-lacking colon tumor cell growth suppression. AID 818. viability, % at 10 µM. 140,000 compounds, 1.5% hits. HCT116 beta-catenin knockout viability, CellTiter-Glo, 60 h; hits give low values;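 active = viability at or under a set limit, the compound median less 4 SD, cut at about 6% in these data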;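 note: 0% = Hyamine 1622 control at 20 µM and 100% = untreated cell control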
Fibroblast inh: blocks proliferation of human lung fibroblasts. AID 719. viability, % at 10 µM. LL 47 human lung fibroblast viability, ATP luminescence; hits give low values. 85,000 compounds, 1.1% hits;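 active = viability at or below 50% in the single dose screen; inactive = viability above 50%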;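 note: compound exposure lasted 72 h before the ATP readout; 100% = median luminescence of untreated cell-only wells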
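Assay system: human lung fibroblast line LL 47, low passage. Input: 1,150 fibroblasts seeded per well. Times: overnight cell rest, 72 h compound treatment at 37 °C. Evaluation: % viability of median cell-only signal. Technique: luminescent ATP detection, CellTiter-Glo. Control set: cell-only wells, no compound.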
Active calls of the source: *.

Results for COc1ccccc1N(CC(=O)NC(C)C)S(=O)(=O)c1cccs1 ?
HCT116 PTEN-null: 92.1; bCat KO growth: 90.6

How did O=C(CN1C2=NCCN2c2ccccc21)c1ccc(Br)s1 do in these assays?
HCT116 PTEN-null: 44.8; bCat KO growth: 46.6

What do the screens show for `CCOC(=O)c1sc(NC(=O)COC(=O)CNC(=O)C2CCCCC2)c(C(=O)OCC)c1C`?
HCT116 PTEN-null: 96.8; bCat KO growth: 88.3

Results for O=C(c1ccc(S(=O)(=O)c2ccc(F)cc2)c([N+](=O)[O-])c1)N1CCCCCC1 ?
HCT116 PTEN-null: 10.5; bCat KO growth: 9.7

Results for O=C(c1ccc2snnc2c1)N1CCSCC1 ?
HUVEC inhibit: 91.7; Cav32 inh: 1.57; HCT116 PTEN-null: 101.6; H69AR inhibit: 35.3*; bCat KO growth: 101.0

What do the screens show for `CC/C=C/C(=O)N1CC2(CC(c3cccc(NC(=O)COc4ccc(Cl)cc4)c3)=NO2)C[C@H]1C(N)=O` (some centres undefined)?
Cav32 inh: 0.046

How did C=CCn1c(=NC(=O)c2ccc(S(=O)(=O)N3CCc4ccccc4C3)cc2)sc2cc(S(N)(=O)=O)ccc21 do in these assays?
HCT116 PTEN-null: 1.7*; bCat KO growth: 1.4*

What do the screens show for `Clc1ncnc2c1oc1ccccc12`?
Cav32 inh: 1.05; HCT116 PTEN-null: 9.1; bCat KO growth: 4.1*

What do the screens show for `COc1cccc2sc(Nc3nnc(-c4cccs4)o3)nc12`?
HUVEC inhibit: 2.8*; Cav32 inh: -5.62*; HCT116 PTEN-null: 8.2; H69AR inhibit: 22.6*; bCat KO growth: 2.6*; Fibroblast inh: 41.2*

How did Cc1cc2cc(C(c3nnnn3CC3CCCO3)N3CCCc4ccccc43)c(=O)[nH]c2cc1C (centres undefined) do in these assays?
HUVEC inhibit: 79.2; HCT116 PTEN-null: 76.9; H69AR inhibit: 103.0; bCat KO growth: 69.3; Fibroblast inh: 99.3

Results for Cc1cccc(NC(=O)CSc2nc3ccccc3o2)c1 ?
Cav32 inh: -6.94*; HCT116 PTEN-null: 100.2; bCat KO growth: 90.7

Results for Cc1cnc(C(=O)Nc2ccccc2F)cn1 ?
HUVEC inhibit: 99.1; Cav32 inh: -0.0358; HCT116 PTEN-null: 105.3; H69AR inhibit: 101.2; bCat KO growth: 89.2; Fibroblast inh: 100.1

Results for COCCn1nnnc1CN1CCC(O)(c2cccc(C(F)(F)F)c2)CC1 ?
HUVEC inhibit: 96.0; Cav32 inh: 0.156; HCT116 PTEN-null: 93.1; H69AR inhibit: 88.7; bCat KO growth: 101.1; Fibroblast inh: 100.0

What do the screens show for `COCc1cc(C)nc(N2CCN(Cc3ccccc3)CC2)c1C#N`?
HUVEC inhibit: 83.7; Cav32 inh: 1.1; HCT116 PTEN-null: 91.8; H69AR inhibit: 98.0; bCat KO growth: 96.2; Fibroblast inh: 91.0

How did CCOc1cc(C(=S)N2CCC(O)CC2)ccc1OS(=O)(=O)c1ccc(Br)cc1 do in these assays?
Cav32 inh: -4.9*; HCT116 PTEN-null: 66.5; bCat KO growth: 60.5

How did Cc1cccc(NS(=O)(=O)c2cccc3nsnc23)c1 do in these assays?
HUVEC inhibit: 91.2; Cav32 inh: -1.04; HCT116 PTEN-null: 95.1; H69AR inhibit: 88.1; bCat KO growth: 90.8; Fibroblast inh: 90.7

How did COc1cc(OC)cc(C(=O)Nc2cc(NC(=O)c3ccco3)ccc2OC)c1 do in these assays?
HUVEC inhibit: 83.5; Cav32 inh: -0.092; HCT116 PTEN-null: 87.7; H69AR inhibit: 36.7*; bCat KO growth: 89.6; Fibroblast inh: 93.8

How did CCc1cc(/C(Cc2ccc3ccccc3n2)=N\O)c(O)cc1O do in these assays?
Cav32 inh: -3.86*; HCT116 PTEN-null: 67.6; bCat KO growth: 74.1

What do the screens show for `COc1cccc(C2SCC(=O)N2c2ccc(Br)cc2)c1OC` (centres undefined)?
HCT116 PTEN-null: 90.8; bCat KO growth: 81.7

What do the screens show for `Nc1cc(-c2ccc(Br)cc2)nn1S(=O)(=O)c1ccccc1`?
HUVEC inhibit: 85.2; Cav32 inh: -0.0316; HCT116 PTEN-null: 90.2; H69AR inhibit: 94.1; bCat KO growth: 100.5; Fibroblast inh: 94.8

Results for O=C(CSc1nnc2c3ccccc3c3ccccc3c2n1)Nc1ccccc1 ?
HCT116 PTEN-null: 35.3; bCat KO growth: 37.6

What do the screens show for `CC1(c2ccc(Cl)cc2Cl)OCC(Cn2ccnc2)O1` (centres undefined)?
HUVEC inhibit: 83.1; Cav32 inh: 0.00253; HCT116 PTEN-null: 56.8; H69AR inhibit: 33.8*; bCat KO growth: 71.0; Fibroblast inh: 94.9
